Data: ChEMBL document CHEMBL3044548, “Phytotoxic and antimicrobial activities of catechin derivatives” (2004)
Values after ≈ are worked out from the molar mass of the structure shown. Active and inactive are the calls of the source. No cut-off for these calls is given here.

Legend:
Penicillium sp. [1] = test: Antifungal activity against Penicillium sp. at 12.5 to 25 ug/ml after 96 hr by spectrophotometry; assay type: functional, organism-based
How it was run: (§1)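 Spore germination assay. Spores taken from 4-week-old PDA cultures kept in the dark at 24 °C and adjusted to 1 × 10⁵ spores/mL. 100 µL of spores added to serial dilutions of derivatives in PDB, from 1 mg/mL DMSO stocks. Value is the minimum concentration inhibiting germination. DMSO-only controls.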

Aspergillus niger [2] = test: Antifungal activity against Aspergillus niger at 12.5 to 25 ug/ml after 96 hr by spectrophotometry; assay type: functional, organism-based; how it was run: as §1
Fusarium oxysporum [3] = test: Antifungal activity against Fusarium oxysporum at 12.5 to 25 ug/ml after 96 hr by spectrophotometry; assay type: functional, organism-based; how it was run: as §1
Trichoderma viride = test: Antifungal activity against Hypocrea rufa at 12.5 to 25 ug/ml after 96 hr by spectrophotometry; assay type: functional, organism-based; how it was run: as §1
Trichoderma reesei = test: Antifungal activity against Trichoderma reesei at 12.5 to 25 ug/ml after 96 hr by spectrophotometry; assay type: functional, organism-based; how it was run: as §1
Pseudomonas fluorescens [4] = test: Bactericidal activity against Pseudomonas fluorescens at 3.1 ug/ml after 24 hr by BacLight bacterial viability fluorescence assay; assay type: functional, organism-based
Erwinia amylovora [5] = test: Bactericidal activity against Erwinia amylovora at 1.6 ug/ml after 24 hr by BacLight bacterial viability fluorescence assay; assay type: functional, organism-based
[6] = test system: Pectobacterium carotovorum; test: Bactericidal activity against Pectobacterium carotovorum at 3.1 ug/ml after 24 hr by BacLight bacterial viability fluorescence assay; assay type: functional, organism-based
Xanthomonas campestris [7] = test: Bactericidal activity against Xanthomonas euvesicatoria at 6.3 ug/ml after 24 hr by BacLight bacterial viability fluorescence assay; assay type: functional, organism-based
[8] = test system: Pectobacterium carotovorum; test: Antibacterial activity against Pectobacterium carotovorum after 24 hr by spectrophotometry; assay type: functional
How it was run: (§2)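 Bacterial isolates grown overnight at 37 °C to OD600 0.2. 5 µL of suspension incubated with serial dilutions of derivatives (100 to 0.05 µg) from 1 mg/mL DMSO stocks, 37 °C for 24 h. OD600 read; net growth is OD after 24 h minus OD at start. Percent inhibition is (untreated − treated)/untreated × 100. Two separate replicates. DMSO-only controls.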

Erwinia amylovora [9] = test: Antibacterial activity against Erwinia amylovora after 24 hr by spectrophotometry; assay type: functional; how it was run: as §2
Xanthomonas campestris [10] = test: Antibacterial activity against Xanthomonas campestris pv. vesicatoria after 24 hr by spectrophotometry; assay type: functional; how it was run: as §2
Pseudomonas fluorescens [11] = test: Antibacterial activity against Pseudomonas fluorescens after 24 hr by spectrophotometry; assay type: functional; how it was run: as §2
Centaurea maculosa [12] = test: Herbicidal activity against Centaurea maculosa assessed as inhibition of root differentiation at 200 ug/ml after 7 days; assay type: functional, organism-based
How it was run: (§3)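 Ten-day-old seedlings were placed in 5 mL liquid MS basal medium and given filter-sterilized compound at 10, 50, 100 or 200 µg mL^-1. Controls received a methanol vehicle. Cultures were kept at 27 ± 2 °C, shaken at 90 rpm, under 24 µmol m^-2 s^-1 light for 7 days. Shoot and root differentiation were given as percent inhibition versus untreated control, mean ± SD, n = 5.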

Ocimum basilicum = test: Herbicidal activity against Ocimum basilicum assessed as shoot growth inhibition at 200 ug/ml after 7 days; assay type: functional, organism-based; how it was run: as §3
Solanum lycopersicum = test: Herbicidal activity against Solanum lycopersicum (tomato) assessed as shoot growth inhibition at 200 ug/ml after 7 days; assay type: functional, organism-based; how it was run: as §3
Gaillardia aristata = test: Herbicidal activity against Gaillardia aristata assessed as shoot growth inhibition at 200 ug/ml after 7 days; assay type: functional, organism-based; how it was run: as §3
Arabidopsis thaliana = test: Herbicidal activity against Arabidopsis thaliana assessed as shoot growth inhibition at 200 ug/ml after 7 days; assay type: functional, organism-based; how it was run: as §3
Centaurea maculosa [13] = test: Herbicidal activity against Centaurea maculosa assessed as shoot growth inhibition at 200 ug/ml after 7 days; assay type: functional, organism-based; how it was run: as §3
Aspergillus niger [14] = test: Antifungal activity against Aspergillus niger at 25 ug/ml after 96 hr by spectrophotometry; assay type: functional, organism-based
How it was run: (§4)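 Spores from 4-week-old cultures grown on PDA at 24 °C in the dark were rinsed off in sterile water and adjusted to 1 × 10⁵ spores mL^-1. Spores were incubated with serial dilutions in PDB in 96-well plates at 37 °C under humidity. Controls were DMSO vehicle and (+)-catechin.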

Penicillium sp. [15] = test: Antifungal activity against Penicillium sp. at 25 ug/ml after 96 hr by spectrophotometry; assay type: functional, organism-based; how it was run: as §4
Fusarium oxysporum [16] = test: Antifungal activity against Fusarium oxysporum at 25 ug/ml after 96 hr by spectrophotometry; assay type: functional, organism-based; how it was run: as §1

| Structure (SMILES) | MIC [8] [µg/mL] | MIC (Erwinia amylovora [9]) [µg/mL] | MIC (Xanthomonas campestris [10]) [µg/mL] | MIC (Pseudomonas fluorescens [11]) [µg/mL] | Activity (Penicillium sp. [1]) | Activity (Aspergillus niger [2]) | Activity (Fusarium oxysporum [3]) | Activity (Trichoderma viride) | Activity (Trichoderma reesei) | Activity (Pseudomonas fluorescens [4]) | Activity (Erwinia amylovora [5]) | Activity [6] | Activity (Xanthomonas campestris [7]) | also measured |
| --- | --- | --- | --- | --- | --- | --- | --- | --- | --- | --- | --- | --- | --- | --- |
| CC(=O)Oc1cc(OC(C)=O)c2c(c1)OC(c1ccc(OC(C)=O)c(OC(C)=O)c1)C(OC(C)=O)C2 (racemic) [(+/-)-PENTAACETYLCATECHIN] | 25 (≈ 50 µM) | 25 (≈ 50 µM) | 25 (≈ 50 µM) | 12.5 (≈ 25 µM) | inactive | inactive | inactive | inactive | inactive | Active | Active | Active | Active |  |
| COc1cc(OC)c2c(c1)O[C@H](c1ccc(OC)c(OC)c1)[C@@H](O)C2 [CATECHIN TETRAMETHYLETHER] | 6.3 (≈ 18.2 µM) | 25 (≈ 72.2 µM) | 25 (≈ 72.2 µM) | 6.3 (≈ 18.2 µM) |  |  | inactive | inactive | inactive | Active | Active | Active | Active | Activity (Aspergillus niger [14]): Active; Activity (Penicillium sp. [15]): Active |
| COc1cc(OC)c2c(c1)OC(c1ccc(OC)c(OC)c1)C(O)C2 (racemic) | 6.3 (≈ 18.2 µM) | 12.5 (≈ 36.1 µM) | 12.5 (≈ 36.1 µM) | 12.5 (≈ 36.1 µM) | inactive | inactive | inactive | inactive | inactive | Active | Active | Active | Active | inhibition (Centaurea maculosa [12]): Active; growth inhibition (GI) (Ocimum basilicum): Active; growth inhibition (GI) (Solanum lycopersicum): Active; growth inhibition (GI) (Gaillardia aristata): Active; growth inhibition (GI) (Arabidopsis thaliana): Active; growth inhibition (GI) (Centaurea maculosa [13]): Active |
| Oc1cc(O)c2c(c1)OC(c1ccc(O)c(O)c1)C(O)C2 (racemic) |  |  |  |  | inactive | inactive | inactive | inactive | inactive | Active | Active | Active | Active |  |

Now from value to compound, other results behind:

| MIC [8] [µg/mL] | MIC (Erwinia amylovora [9]) [µg/mL] | MIC (Xanthomonas campestris [10]) [µg/mL] | MIC (Pseudomonas fluorescens [11]) [µg/mL] | Structure (SMILES) | Activity (Penicillium sp. [1]) | Activity (Aspergillus niger [2]) | Activity (Fusarium oxysporum [3]) | Activity (Trichoderma viride) | Activity (Trichoderma reesei) | Activity (Pseudomonas fluorescens [4]) | Activity (Erwinia amylovora [5]) | Activity [6] | Activity (Xanthomonas campestris [7]) | also measured |
| --- | --- | --- | --- | --- | --- | --- | --- | --- | --- | --- | --- | --- | --- | --- |
| 12.5 (≈ 37.8 µM) | 12.5 (≈ 37.8 µM) | 12.5 (≈ 37.8 µM) | 12.5 (≈ 37.8 µM) | CC1(C)OC2Cc3c(O)cc(O)cc3OC2c2cc(O)c(O)cc21 (racemic) | inactive | inactive | inactive | inactive | inactive | Active | Active | Active | Active | inhibition (Centaurea maculosa [12]): Active; growth inhibition (GI) (Ocimum basilicum): Active; growth inhibition (GI) (Solanum lycopersicum): Active; growth inhibition (GI) (Gaillardia aristata): Active; growth inhibition (GI) (Arabidopsis thaliana): Active; growth inhibition (GI) (Centaurea maculosa [13]): Active |
| 1.6 (≈ 4.84 µM) | 3.1 (≈ 9.38 µM) | 6.3 (≈ 19.1 µM) | 3.1 (≈ 9.38 µM) | CC1(C)O[C@H]2Cc3c(O)cc(O)cc3O[C@@H]2c2cc(O)c(O)cc21 | inactive | inactive | inactive | inactive | inactive | Active | Active | Active | Active |  |
| 6.3 (≈ 12.6 µM) | 6.3 (≈ 12.6 µM) | 6.3 (≈ 12.6 µM) | 6.3 (≈ 12.6 µM) | CC(=O)Oc1cc(OC(C)=O)c2c(c1)O[C@H](c1ccc(OC(C)=O)c(OC(C)=O)c1)[C@@H](OC(C)=O)C2 [CATECHIN PENTAACETATE] | inactive | inactive |  | inactive | inactive | Active | Active | Active | Active | Activity (Fusarium oxysporum [16]): Active |
| 1.6 (≈ 5.51 µM) | 1.6 (≈ 5.51 µM) | 1.6 (≈ 5.51 µM) | 1.6 (≈ 5.51 µM) | Oc1cc(O)c2c(c1)O[C@H](c1ccc(O)c(O)c1)[C@@H](O)C2 [CIANIDANOL] | Active | Active | Active | Active | Active | Active | Active | Active | Active |  |
